Data taken from PMC5609126 (ACS Chemical Neuroscience, 2017).

Columns and labels:
[1] = Metabolite analysis in plasma and brain tissue after tracer injection; format: in vivo; conditions: Wistar rats, mean ± SD; for parent tracer, brain: brain tissue
Procedure, shortened: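 Male Wistar rats (230–291 g) got radiotracer (28 ± 4 or 43 ± 24 MBq, depending on tracer) by tail vein under isoflurane and stayed conscious until sacrifice at 5, 15 or 60 min (n = 3). Heparinised plasma was run on a tC18 cartridge: the water wash was the polar metabolite fraction and the methanol eluate the nonpolar parent fraction, analysed by HPLC. Half-brains were homogenised in cold H2O/MeCN (1:1), centrifuged, and supernatants run on HPLC.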

P-gp [2] = assay: P-gp blocking study with tariquidar, PET whole brain uptake; format: in vivo; conditions: Wistar rats; for increase in brain uptake after tariquidar vs baseline scans: tariquidar 15 mg/kg i.v. 30 min before tracer, PET whole brain
P-gp [3] = assay: PET imaging in Mdr1a/b; format: in vivo, mice; conditions: for brain-to-blood AUC ratios: PET image-derived brain and blood curves
Procedure, shortened: (§1)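 Male FVB-background wild-type, Mdr1a/b(−/−) and Bcrp1(−/−) mice (28.3–39.7 g) were isoflurane-anaesthetised with jugular cannulas. They got 3.6–3.8 MBq radiotracer and 60 min dynamic PET in groups of 4–6, mostly on HRRT. One tracer's Mdr1a/b(−/−) vs WT study used nanoPET/CT and PET/MR. Ellipsoid ROIs gave brain TACs (SUV) and left-ventricle blood curves. Brain-to-blood AUC ratios were calculated from the AUCs.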

BCRP = assay: PET imaging in Bcrp1; format: in vivo; conditions: Bcrp1(-/-) mice, PET image-derived brain and blood curves
Procedure, shortened: as §1

PET imaging in wild-type = format: in vivo; conditions: WT mice, PET image-derived brain and blood curves
Procedure, shortened: as §1

[4] = Biodistribution in selected organs; format: in vivo; conditions: Wistar rats, 5, 15, 60 min after injection
Procedure, shortened: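 Male Wistar rats (218–244 g) got 50 ± 2 MBq radiotracer i.v. by tail vein under isoflurane (2% in O2). They stayed conscious until sacrifice, except the 5 min group. Rats were killed under isoflurane at 5, 15 or 60 min (n = 3). Heart-puncture blood, heart, lungs, liver, kidneys, bone, cerebral cortex, cerebellum and remaining brain were weighed and gamma-counted. Results were expressed as %ID/g.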

COc1ccc(CCN(CC[18F])CCC[C@](C#N)(c2ccc(OC)c(OC)c2)C(C)C)cc1OC [[^18F]1, (R)-5-((3,4-Dimethoxyphenethyl)(2-[^18F]fluoroethyl)amino)-2-(3,4-dimethoxyphenyl)-2-isopropylpentanenitrile]
parent tracer, brain ([1]; 15 min after injection): 14 ± 2 Percentage of total radioactivity
parent tracer, plasma ([1]; 15 min after injection): 19 ± 2 Percentage of total radioactivity
parent tracer, plasma ([1]; 60 min after injection): 3 ± 1 Percentage of total radioactivity
time of highest brain uptake (P-gp [2]; PET whole brain time-activity curve, tariquidar blocking study): 5 min
increase in brain uptake after tariquidar vs baseline scans (P-gp [2]): 3.6 fold
brain-to-blood AUC ratios (P-gp [3]; Mdr1a/b(-/-) mice): 0.98 ± 0.07
higher brain uptake in Mdr1a/b(-/-) mice compared with wild-type mice (P-gp [3]; during the first 10 min, PET whole brain): 1.4 fold
brain-to-blood AUC ratios (BCRP): 0.88 ± 0.06
brain-to-blood AUC ratios (PET imaging in wild-type): 0.52 ± 0.05
bone uptake (defluorination) [4]: bone uptake was low and did not increase over time
brain uptake [4]: low brain uptake

COc1ccc([C@@](C#N)(CCCNCCc2ccc(OCC[18F])c(OC)c2)C(C)C)cc1OC [[^18F]2, (R)-2-(3,4-Dimethoxyphenyl)-5-((4-(2-[^18F]fluoroethoxy)-3-methoxyphenethyl)amino)-2-isopropylpentanenitrile]
parent tracer, brain ([1]; 5 min after injection): 26 ± 6 Percentage of total radioactivity
parent tracer, brain ([1]; 15 min after injection): 17 ± 7 Percentage of total radioactivity
parent tracer, brain ([1]; 60 min after injection): 6 ± 1 Percentage of total radioactivity
parent tracer, plasma ([1]; 5 min after injection): 20 ± 3 Percentage of total radioactivity
parent tracer, plasma ([1]; 15 min after injection): 8 ± 3 Percentage of total radioactivity
parent tracer, plasma ([1]; 60 min after injection): 4 ± 1 Percentage of total radioactivity
increase in brain uptake after tariquidar vs baseline scans (P-gp [2]): 2.4 fold
brain-to-blood AUC ratios (P-gp [3]; Mdr1a/b(-/-) mice): 0.75 ± 0.14
SUV plateau of brain uptake (P-gp [3]; Mdr1a/b(-/-) mice, at the end of the scan (60 min)): about 0.9 SUV
higher brain uptake in Mdr1a/b(-/-) mice than in wild-type mice (P-gp [3]; maximum level over 60 min scan, PET whole brain): ≤ 6.4 fold
brain-to-blood AUC ratios (BCRP): 0.20 ± 0.02
brain-to-blood AUC ratios (PET imaging in wild-type): 0.18 ± 0.04
bone uptake (defluorination) [4]: low bone uptake
